DNA FID counter = displaces DNA intercalator in HCV helicase counter-screen; DNA fluorescent intercalator displacement, fluorescence; 0.17% of 290,000 active; inhibition, % at 7.9 µM; in the data active = inhibition above about 37%;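 also: higher means more ethidium bromide displaced from hairpin DNA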
UBC9 SUMO inh = blocks human SUMOylation mediated by UBC9 | 0.36% of 290,000 active | HTRF SUMOylation assay, SAE1/SAE2 + UBC9, in vitro | AID 2006 | inhibition, % at 35 µM | P63279; in the data active = inhibition above about 50%, passing the limit was not always enough
Target sequence (P63279 whole entry, looked up): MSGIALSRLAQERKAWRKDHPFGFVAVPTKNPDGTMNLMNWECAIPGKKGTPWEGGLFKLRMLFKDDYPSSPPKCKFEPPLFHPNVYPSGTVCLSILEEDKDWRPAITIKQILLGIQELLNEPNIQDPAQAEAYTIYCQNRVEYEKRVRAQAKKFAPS
VIM-2 inhibitor = blocks Pseudomonas aeruginosa VIM-2 metallo-beta-lactamase | purified VIM-2, nitrocefin hydrolysis, epi-absorbance fluorescence | inhibition, % at 5.6 µM | 0.89% of 290,000 active;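 active = inhibition above the mean of all tested compounds plus 3 SD, cutoff set per screening run, cut at about 7.5% in these data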;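 also: red hydrolysis product quenches plate fluorescence so inhibitors raise well fluorescence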
NS3 helicase inh = blocks Hepatitis C virus NS3 helicase unwinding | AID 1800 | 0.56% of 290,000 active | inhibition, % at 10.9 µM | NS3 helicase DNA unwinding, Cy5 molecular beacon fluorescence;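 active = inhibition above the mean of all tested compounds plus 3 SD, set per campaign, cut at about 35% in these data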
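Assay system: hepatitis C virus NS3 helicase domain fragment enzyme. Also added: annealed dual-labelled DNA beacon duplex, ATP-started. Timing: 1 h reaction at 25 °C, ATP-initiated. Technique: Cy5 fluorescence at 0 and 60 min, beacon hairpin quenching. Evaluation: % inhibition of unwinding. Replication: one well per compound.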
IMP-1 inh = inhibitors of Pseudomonas aeruginosa IMP-1 metallo-beta-lactamase; 0.45% of 290,000 active; inhibition, % at 5.6 µM; purified IMP-1, nitrocefin hydrolysis, epi-absorbance fluorescence;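 active = inhibition above the mean plus 3 SD of all compounds in the same screening run, cut at about 4.5% in these data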
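System: purified IMP-1; amount: IMP-1 0.2 nM before substrate addition; compound: single dose, 5.6 µM; times: 25 °C, 15 min preincubation, 25 min reaction; signal: Epi-absorbance via hydrolysed-nitrocefin quenching of white-plate fluorescence, 480/530 nm, EDTA stop; benchmarks: DMSO with and without IMP-1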
Each line names hits and unclear results; the compound was inactive in the other large screens. Hits are enriched below; roughly 2.1% of the tested compounds scored in any of these assays.

Cc1ccc(S(=O)(=O)N2CCC(=O)N2)cc1	VIM-2 inhibitor 8.6
CCCn1c(SCC(=O)NC2CCCCC2)nnc1C1CC1	none
COc1ccc(CCC(=O)NCCS(=O)(=O)N2CCN(c3ccc(OC)cc3)CC2)cc1	none
COc1ccc(-c2nn3c(-c4ccccn4)nnc3s2)cc1OC	VIM-2 inhibitor 12
Cc1ccc(/C=C2\SC(=S)N(c3cccnc3)C2=O)o1	IMP-1 inh 5.9
Cn1nccc1C(=O)NC1CCN(Cc2ccccc2)CC1	none
CCOc1cc(CNC(C)(C)CO)cc(Br)c1OCc1ccc(Cl)cc1Cl	DNA FID counter 38.2
Cc1nnc(SCC(=O)n2c3c(c4ccccc42)CCCC3)s1	VIM-2 inhibitor 9.8
COc1cccc(/C=N/NC(=O)C(=O)N2CCCCCC2)c1O	none
COc1ccc(-c2csc(NC(=O)c3ccc(S(C)(=O)=O)cc3)n2)cc1	IMP-1 inh 5.6
CCOc1cc(CNCCCN2CCOCC2)cc(Br)c1OCc1ccccc1Cl	DNA FID counter 39.7
Cn1c(CNC(=O)OC(C)(C)C)nnc1SCC(=O)N1CCOCC1	none
CCn1cc(C(=O)O)c(=O)c2cc(F)c(N3CCN(C(=S)NC(=O)c4ccc(F)cc4)CC3)cc21	none
Cc1cc(-c2ccc(C(C)C)c(S(=O)(=O)Nc3cc(C)on3)c2)on1	none
COc1ccccc1-c1nnc2sc(-c3ccc(N(C)C)cc3)nn12	IMP-1 inh 15
CCN1CCN(CCCNC(=O)c2ccc3c(Cl)c4c(nc3c2)CCCC4)CC1	VIM-2 inhibitor 11.3
CCOc1ccc(C(=O)Nc2nnc(SCC(=O)NCC3CCCO3)s2)cc1OCC (stereo not given)	none
COc1cc(/C=N\NC(=O)CNC(=O)C2COc3ccccc3O2)ccc1O (stereo not given)	none
COc1ccc(CCNC(=O)Nc2cccs2)c(OC)c1	none
Cc1ccc(C(C)NC(=S)NCc2ccc(F)cc2)c(C)c1 (stereo not given)	none
CC(C)n1c(-c2ccccc2F)n[nH]c1=S	IMP-1 inh 5.0
CSCCC(NC(=O)c1ccccc1)C(=O)Nc1ccc(NC(C)=O)cc1 (stereo not given)	none
Cc1ccc(C(=O)Nc2ccc(C(=O)N3CCCCC3)cc2)cc1	none
CCc1nc(SCC(=O)N2CCN(C(=O)c3ccco3)CC2)c2c3c(sc2n1)CCCC3	VIM-2 inhibitor 9.7
Cc1ccc2nc(SC(C)C(=O)Nc3cccc([N+](=O)[O-])c3)[nH]c2c1 (stereo not given)	none
COc1ccc(OC)c(C2Nc3c(Cl)ccc(C(=O)O)c3C3C=CCC32)c1 (stereo not given)	IMP-1 inh 11
COc1ccc(S(=O)(=O)N2CCOC2CNC(=O)C(=O)NCCCn2ccnc2)cc1OC (stereo not given)	none
Cc1nc(N)sc1C(=O)Nc1ccccc1	none
CCN(c1ccccc1)c1cc2ccccc2c(=O)[nH]1	UBC9 SUMO inh 61.3
Cc1ccc(CCNC(=O)C2CCN(S(=O)(=O)c3cccc4nsnc34)CC2)cc1	IMP-1 inh 4.9
COc1cccc(-c2nn3c(-c4ccccn4)nnc3s2)c1	VIM-2 inhibitor 8.0
Cc1ccc(C2C(C(=O)c3cccs3)=C(O)C(=O)N2c2nnc(C)s2)cc1 (stereo not given)	VIM-2 inhibitor 19.5, IMP-1 inh 19.7
COc1cccc(NC(=O)NCc2ccccn2)c1	none
COc1ccccc1N=C(C)C1=C(O)CSC1=O	IMP-1 inh 5.6
CCN1CCC(Nc2ccnc3cc(Cl)ccc23)CC1	DNA FID counter 49.8
CN(C)/C=N/c1nc2nccc(-c3cccc(Cl)c3)n2n1	UBC9 SUMO inh 50.5
COc1ccc(C2/C(=C(/O)c3ccc(C)cc3)C(=O)C(=O)N2c2ccccn2)cc1 (stereo not given)	none
Oc1c(CN2CCCCC2)cc(COCc2ccccc2)c2cccnc12	VIM-2 inhibitor 12
CCN(C(=O)c1ccco1)C1C2CC3CC(C2)CC1C3 (stereo not given)	none
O=C(CCS(=O)(=O)c1cccs1)Nc1ccc(C(=O)NC2CCN(Cc3ccccc3)CC2)cc1	none
O=c1c2ccccc2oc2nc3ccn(Cc4ccncc4)c(=O)c3cc12	UBC9 SUMO inh 68
N#C/C(=C\c1ccc([N+](=O)[O-])o1)C(=O)Nc1ccc(F)cc1	NS3 helicase inh 43
CCOc1ccccc1N(CC(=O)OC)S(C)(=O)=O	IMP-1 inh 4.9
CCCC(=O)N1CCCC(C(=O)c2cccc(OC(C)C)c2)C1 (stereo not given)	none (no result: UBC9 SUMO inh)
CCOc1cc(CNCCO)cc(Br)c1OCc1ccc(Cl)cc1	DNA FID counter 38.4
CC(C)OC(=O)c1cccc2c1C(=O)c1ccccc1-2	VIM-2 inhibitor 10
O=C(NC1CCCC1)C1CCN(c2cnccn2)CC1	none
Cc1nc2sc(C)c(C)c2c(=O)[nH]1	none
Cc1c(OCc2ccc(C(=O)O)o2)ccc2c3c(c(=O)oc12)CCC3	none
Cc1cc(C)c2c(c1)C1C=CCC1C(c1ccc(S(=O)(=O)N3CCOCC3)cc1)N2 (stereo not given)	IMP-1 inh 5.8
CN(C)CCNC(=O)COc1ccc(C23CC4CC(CC(C4)C2)C3)cc1	DNA FID counter 38
NS(=O)(=O)c1ccc2c(c1)C1C=CCC1C(C1CC=CCC1)N2 (stereo not given)	IMP-1 inh 13
COc1ccccc1C1C(C(N)=O)=C(C)Nc2ncnn21 (stereo not given)	IMP-1 inh 6.8
COc1ccc(NC(=O)Nc2c(C)n(C)n(-c3ccccc3)c2=O)c(OC)c1	none
O=C(Nc1ccc(Cl)cc1)N1CCN(c2ccccc2)CC1	none
O=C(O)Cn1nc2c3c(cccc3c1=O)-c1ccccc1-2	VIM-2 inhibitor 7.8
CCN(CC)CCNc1nc(-c2ccco2)c2c(c1C#N)CC(C)(C)OC2	none
COc1ccc(OC)c(C2=Nn3c(nnc3-c3ccco3)SC2)c1	none
C#CCOCCOCCOCCNc1nc(N2CCN(C(=O)Cn3cc(CC(C)O)nn3)CC2)nc(N2CCN(C(=O)[C@H](C)n3cc(CCCN=C(N)N)nn3)CC2)n1 (stereo not given in full)	none
CCCCOc1cccc(C2/C(=C(\O)c3ccc4c(c3)OCCO4)C(=O)C(=O)N2CCN2CCOCC2)c1 (stereo not given)	none
O=C1c2cccc3c(N4CCCCC4)ccc(c23)C(=O)N1c1cccc(O)c1	none
CCOC(=O)N1CCN(C(=O)/C=C/c2cccc([N+](=O)[O-])c2)CC1	none
CCCN(CCC)CCCNC(=O)c1cc2cc3ccc(OC)cc3nc2o1	DNA FID counter 37
CC(C)C(NC(=O)c1ccccc1)C(=O)N/N=C\c1ccco1 (stereo not given)	none
O=C(Nc1ccc(Cl)cc1)N1CC=CCC1	IMP-1 inh 8.1
Cc1cccc(-c2nc(NCCCN(C)C)c3ccccc3n2)c1	DNA FID counter 63.0, VIM-2 inhibitor 7.8
O=C(N=C1SC2CS(=O)(=O)CC2N1Cc1ccc(F)cc1)C1CCCO1 (stereo not given)	none
